Reference: paper PMC5084670 (Cancer Science, 2016)

Assays:
[1] = test system: primary human muscle cells; conditions: cited from earlier work
[2] = cited from earlier work
GLI1 = GLI1 expression in normal skin samples by RT-PCR; format: in vivo, human
In short: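 Adult Asian patients with advanced solid tumors took oral test compound once daily in 28-day cycles after a 7-day single-dose run-in. Normal skin was sampled before treatment, at the end of cycle 1, and within 14 days after the last dose. RNA was extracted and analysed by RT-PCR to estimate GLI1 expression as a marker of Hh pathway activation.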

[3] = cited from earlier work; remark: listed apart in the source
[4] = test system: murine model of MB with deletion of PTCH1; conditions: cited from earlier work
[5] = patients from Europe and the USA, CLDE225X2101 study

Cc1c(C(=O)Nc2ccc(N3C[C@@H](C)O[C@@H](C)C3)nc2)cccc1-c1ccc(OC(F)(F)F)cc1 [Sonidegib]
Effect on muscle cells [1]: induce muscle contraction and muscle fiber twitching | Rhabdomyolysis, patients ([2]; CLDE225X2101 study): three | Half-life (t 1/2) ([2]; as reported in non-Asian patients): ~ 28 days | AUClast ([2]; cycle 1 day 15, 400 mg, non-Asian patients (CLDE225X2101)): 8806 ng·h/mL | Maximum tolerated dose (MTD), once daily [2, 5]: 800 mg q.d. | Maximum tolerated dose (MTD), twice daily [2, 5]: 250 mg b.i.d. | Inhibition in GLI1 (normal skin, end of cycle 1 vs before treatment) (GLI1; group 1, 400 mg, four patients): 32–88% | Inhibition in GLI1 (normal skin, end of cycle 1 vs before treatment) (GLI1; group 1, 600 mg, nine patients): 73–96% | Inhibition in GLI1 (normal skin, end of cycle 1 vs before treatment) (GLI1; group 2, 400 mg, six patients): 6.8–95% | Inhibition in GLI1 (normal skin, end of cycle 1 vs before treatment) (GLI1; group 2, 600 mg, two patients): 53–83% | GLI1 expression in normal skin samples (GLI1; paired samples from 22 patients, all except one patient): decreased GLI1 expression | Commonly reported AE: alopecia [3]: 63% | Commonly reported AE: asthenia [3]: 36% | Commonly reported AE: dysgeusia [3]: 70% | Commonly reported AE: weight loss [3]: 46% | Antitumor activity [4]: antitumor activity
